Assay outcomes from PubChem BioAssay.
Many of the other results were omitted from the sample, so hits are more common in it than they were.
UPR CHOP act: apoptotic UPR (CHOP) activation; 0.34% of 330,000 active; activation, % at 10 µM; CHO-CHOP luciferase reporter, luminescence; percent of tunicamycin response over DMSO baseline;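 active = at 10 µM dose, activation of 40% or more, normalized to positive control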
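Assay system: CHO cells with stable CHOP pathway luciferase reporter; Buffer or medium: F12 plus 10% serum; Times: 16-18 h cell attachment, then 6 h compound exposure, 37 °C; Signal: luciferase luminescence; Read-out basis: percent activation relative to tunicamycin control; Control set: tunicamycin high control, DMSO low control.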
XBP1 UPR activ: adaptive UPR (XBP1) activation. 0.33% of 330,000 active. AID 463104. CHO-XBP1 luciferase reporter, IRE1-XBP1 UPR activation, luminescence; percent of tunicamycin response, DMSO as zero. activation, % at 20 µM;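 active = versus positive control, 20 µM dose yields 30% or more activation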
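Assay system: IRE1-XBP1 luciferase reporter CHO line. Input: 1000 cells/well. Buffer or medium: F12 with 10% serum. Doses: 20 µM, 1% DMSO. Times: overnight seeding at 37 °C, 6 h compound treatment at 37 °C. Technique: Steady-Glo luciferase glow luminescence, 10 min after reagent addition.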
CHOP inh: CHOP inhibition in unfolded protein response; CHO-K1 CHOP-promoter luciferase, tunicamycin-induced, 15-18 h; inhibition, % at 10 µM; 3.8% of 220,000 active;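 active = compounds that reduced the stress-induced luciferase reporter signal by more than about 70% of percent inhibition, limit read from the data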
B2AR ag: activates human beta-2 adrenergic receptor causing internalization; P07550; Am2.2-beta2AR cells, FAP receptor internalization, flow cytometry; response, % (concentration not given with the values); 0.43% of 340,000 active; AID 504454;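 active = response above a set limit, near 3 SD of response in nonfluorescent compounds, cut at about 42% in these data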
Target sequence (P07550 whole entry, looked up): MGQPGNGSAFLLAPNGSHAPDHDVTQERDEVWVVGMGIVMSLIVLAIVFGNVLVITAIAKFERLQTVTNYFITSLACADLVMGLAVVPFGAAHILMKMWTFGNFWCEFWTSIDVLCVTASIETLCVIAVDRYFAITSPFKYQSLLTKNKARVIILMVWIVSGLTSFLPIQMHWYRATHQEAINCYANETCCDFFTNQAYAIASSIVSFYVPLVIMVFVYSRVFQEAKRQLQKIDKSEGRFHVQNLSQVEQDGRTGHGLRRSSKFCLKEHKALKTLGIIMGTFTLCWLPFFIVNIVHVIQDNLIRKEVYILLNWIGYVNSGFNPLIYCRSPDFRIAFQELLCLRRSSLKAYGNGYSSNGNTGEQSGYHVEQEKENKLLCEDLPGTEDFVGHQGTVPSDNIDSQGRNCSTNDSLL
p-CIP stab down: lowers stability of the mouse p/CIP coactivator protein; 0.01% of 290,000 active; F442A p/CIP-EGFP cells, EGFP fluorescence, 16 h; decrease of EGFP signal, % at 10 µM; AID 1984;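 active = EGFP signal decrease of at least 30% at 10 µM or well 3 SD below plate mean, unless failing retest; inactive = the rest, including hits failing retest or dose response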
Dynein transport: blocks dynein driven cargo transport along microtubules; 3617.4 mouse cells, GR-EGFP nuclear translocation imaging; test concentration mostly 20 µM; stimulated with dexamethasone, 1 µM; stronger effect = lower value; z-score, hits read low; AID 1381; 0.47% of 220,000 active;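 active = plate z-score of nuclear minus cytoplasmic receptor signal below a set negative limit, without overly bright fluorescence or cell loss, cut at about -3.5 in these data, passing the limit was not always enough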;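 note: z-score of nuclear minus cytoplasmic ring GR-EGFP intensity difference per well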
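medium = tetracycline-free induction medium containing charcoal-stripped FBS | also added = 1.0 µM final dexamethasone stimulus | schedule = 48 h induction, 1 h compound, 30 min dex at 37 °C | technique = fixed, Hoechst-stained cells imaged at 10x for EGFP | measure = GR-EGFP nuclear translocation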
Each line names hits and unclear results; the compound was inactive in the other large screens.

C=CCOC(=O)c1cc(-c2ccc(/C=C3\C(=O)NC(=O)C(C#N)=C3C)o2)ccc1Cl	Dynein transport -4.4 (no result: UPR CHOP act, XBP1 UPR activ)
O=C(Nc1nccs1)c1c(O)c2c([nH]c1=O)CCCC2	none
COc1cccc(/C=N/Nc2ncnc3c2[nH]c2ccc(C)cc23)c1OC	B2AR ag 52
COc1ccc(C(CNC(=O)c2cc(F)c(F)c(F)c2F)N2CCOCC2)cc1 (stereo unspecified)	none
CCC1(C)Cc2ccccc2-c2nc(NN)[nH]c(=O)c21 (stereo unspecified)	none (no result: CHOP inh, Dynein transport)
COC(=O)c1c(NC(=O)c2c(-c3ccccc3Cl)noc2C)sc2c1CCC2	CHOP inh 81
Cc1cc2nnc(SCC(=O)NCC(c3ccccc3)N(C)C)n2c2ccccc12 (stereo unspecified)	none (no result: CHOP inh, Dynein transport)
CC(NC(=O)CN(Cc1ccccc1)S(=O)(=O)c1ccccc1)c1cccnc1 (stereo unspecified)	none (no result: CHOP inh, p-CIP stab down, Dynein transport)
O=C(N/N=C/c1cccc(Cl)c1Cl)Nc1ccccc1	CHOP inh 71
COc1cc(NS(=O)(=O)c2ccc(Nc3nc(-c4ccccc4)cs3)cc2)nc(OC)n1	CHOP inh 90 (no result: UPR CHOP act, XBP1 UPR activ)
COc1cc(C2NC(=O)NC(C)=C2C(=O)OC2CCCC(C)C2)cc(Br)c1O (stereo unspecified)	none (no result: CHOP inh, Dynein transport)
CCCCOC(=O)c1cc(=O)[nH]c(=O)[nH]1	none
CC(/C=C/c1ccc(N(C)C)cc1)=N/N=C1/NC(=O)CC(C(=O)Nc2ccc(Cl)cc2)S1 (stereo unspecified)	CHOP inh 71
C/C=C/Cn1c(SCc2ccc(C)cc2)nc2c1c(=O)[nH]c(=O)n2C	CHOP inh 94
CC(c1ccccc1)N(CCC(c1ccccc1)C1CCOC(C)(C)C1)C(=O)c1ccco1 (stereo unspecified)	CHOP inh 80
COC(=O)c1cc2c(-c3ccccc3)cc3ccccn3c-2c1C(=O)OC	none
COc1ccc(N(CC(=O)N/N=C(\C)c2ccc(OC)c(OC)c2)S(=O)(=O)c2ccccc2)cc1	none (no result: CHOP inh, Dynein transport)
O=c1[nH]c2ccc(Cl)cc2c(-c2ccccc2)c1CN1CCOCC1	none
CCc1ccc2[nH]c(=O)c(C(c3nnnn3Cc3ccccc3)N3CCOCC3)cc2c1 (stereo unspecified)	none
CCCCCCCC(=O)NNC(=O)c1c(O)c2ccccc2n(CCC)c1=O	none
COc1cc(OC)cc(C(=O)Nc2ccccc2C(=O)NC2CC2)c1	none (no result: CHOP inh, p-CIP stab down, Dynein transport)
Cc1noc2ncnc(Oc3cc(Cl)ccc3Cl)c12	none
Cc1nnc(C)n1/N=C/c1ccccc1	none
CCCCCCc1cc2cc(C(=O)Nc3ccccc3)c(=O)oc2cc1O	CHOP inh 71
O=C(N=C1c2ccccc2CN1c1ccccc1)c1cccc([N+](=O)[O-])c1	none
Nc1cc(-c2ccc(Cl)cc2)nn1S(=O)(=O)c1cccc2nsnc12	CHOP inh 80
COc1cc(/C=C(\C#N)c2ccccn2)ccc1OCC(=O)Nc1ccc(Br)cc1	CHOP inh 70.1
OCC1CCCN(C(=S)Nc2ccc(Nc3ccccc3)cc2)C1 (stereo unspecified)	none
COc1cccc(/C=N/Nc2ncnc(Cl)c2N)c1O	none
Cn1c(=O)c(C(=O)COc2ccc(F)cc2Cl)c(N)n(Cc2ccccc2)c1=O	CHOP inh 79
Cc1ccc(NC(=O)COc2ccccc2CNC(C)(C)CC(C)(C)C)cc1	CHOP inh 74.1
O=C(/C=C/c1ccc(N2CCC(c3ccccc3)=N2)cc1)c1ccccc1	Dynein transport -5.7 (no result: B2AR ag)
Cc1ccccc1C(=O)NC(=S)Nc1sc2c(c1C#N)CCC(C)C2 (stereo unspecified)	none
CCOC(=O)c1sc(NC(=O)CN2C(=O)NC3(CC(C)CC(C)(C)C3)C2=O)c(C(=O)OCC)c1C (stereo unspecified)	none
CCCC(=O)Nc1sc(C)c(-c2ccc(C(C)CC)cc2)c1C#N (stereo unspecified)	none
CCOC(=O)N1CCC(NS(=O)(=O)c2cc(C(=O)OC)n(C)c2)CC1	none (no result: CHOP inh, Dynein transport)
CN(C)c1c2ccccc2nc2c(F)c(F)c(F)c(F)c12	CHOP inh 70
O=C(CSc1nnc(NC(=O)c2ccccc2Cl)s1)Nc1ccc2c(c1)oc1ccccc12	CHOP inh 71 (no result: B2AR ag)
CCn1nc(NS(=O)(=O)c2ccc(NC(C)=O)cc2)c2cc3ccc(C)cc3nc21	none (no result: CHOP inh, Dynein transport)
CC1Cc2ccccc2N1C(=O)CNc1ccccc1N1CCCCC1 (stereo unspecified)	CHOP inh 74
CC(=O)Nc1nc(-c2ccc3ccccc3c2)cs1	none (no result: CHOP inh, Dynein transport)
COCc1nnc(NC(C)=O)s1	none
CCCCOc1ccc(-c2nnn(CC(=O)NCCc3c[nH]c4ccccc34)n2)cc1	CHOP inh 79
O=C(CCc1ccccc1)Nc1cccc(NC(=O)CCc2ccccc2)c1	CHOP inh 72.3
COC(=O)Cc1ccc(NC(=S)N2CCN(c3ccc(F)cc3)CC2)cc1	CHOP inh 71.9 (no result: UPR CHOP act, XBP1 UPR activ)
O=C(CCc1nnc2n(Cc3ccc(F)cc3)c(=O)c3ccccc3n12)N1CCN(c2ccccn2)CC1	none (no result: CHOP inh, Dynein transport)
CCN(CC)S(=O)(=O)c1ccc(C(=O)Nc2cccc(C)c2)cc1	CHOP inh 77
CCOC(=O)c1nc(C)nc(Sc2n[nH]c(-c3cc(C(F)(F)F)cc(C(F)(F)F)c3)n2)c1C	CHOP inh 71.9
CCCOc1ccc(NC(=O)C2CC(=O)N/C(=N/N=C(C)/C=C/c3ccc(N(C)C)cc3)S2)cc1 (stereo unspecified)	CHOP inh 72
CCn1c(=O)c(C(=O)NNS(=O)(=O)c2ccc(Cl)cc2)c(O)c2ccccc21	CHOP inh 84
CCC(C)c1ccc(NC(=S)NC2CCN(Cc3ccccc3)CC2)cc1 (stereo unspecified)	CHOP inh 87
Cc1ccc(NC(=O)Nc2nnc(-c3ccccc3)o2)cc1	none
COc1ccc(C(=O)Nc2cc(C)c3c(=O)oc4ccccc4c3n2)cc1	CHOP inh 88.3
COc1cccc(/C=N/Nc2nccnc2Cl)c1O	CHOP inh 74.4
Oc1ccc(Br)cc1/C=N/NC(=S)NCCc1ccccc1	none (no result: CHOP inh, Dynein transport)
COc1ccc(-n2nc3c(N4CCC(C(=O)NCc5ccccc5C)CC4)nnc(C)c3c2C)cc1	B2AR ag 82 (no result: CHOP inh, Dynein transport)
O=C(CCCN1C(=O)/C(=C/c2ccccc2Cl)SC1=S)Nc1cccnc1	none (no result: CHOP inh, Dynein transport)
O=C(Nc1sc2c(c1C(=O)NC1CC1)CCCCCC2)c1ccco1	CHOP inh 96
Cc1cccc(NC(=S)NC(=O)CCc2ccccc2)c1C	CHOP inh 74.8
CCOc1ccc(NC(=O)CCc2c(C)nn(-c3ccc(N4CCCCC4)nn3)c2C)cc1	none (no result: CHOP inh, Dynein transport)
O=c1[nH]c(CSc2nc3ccccc3o2)nc2c1cnn2-c1ccccc1	CHOP inh 74
C=CCc1cccc(/C=N/NC(=O)CNc2ccccc2OC)c1O	CHOP inh 88.6
